Data taken from the EternaBench riboswitch data.

Test system: MS2 coat protein
Assay: apparent Kd, MS2 coat protein; higher = weaker binding; RNA-MaP array; FMN 200 µM where present
In short: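 The titrant was SNAP-549-labelled MS2 coat protein, run from 0.7 or 1.5 nM in doubling steps to 3 µM. It was applied to designs transcribed by stalled E. coli RNA polymerase on Illumina sequencing-chip clusters, without ligand first and then with constant ligand, in 100 mM Tris-HCl pH 7.5, 80 mM KCl, 4 mM MgCl2, BSA, DTT, yeast tRNA and Tween-20. The apparent Kd is the median of filtered per-cluster binding-curve fits, with green signal normalised to red-channel RNA signal and control-cluster median Fmax.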

[1] = designed as: OFF switch for flavin mononucleotide, no ligand
[2] = ligand present: flavin mononucleotide, designed as: OFF switch for flavin mononucleotide
[3] = designed as: ON switch for flavin mononucleotide, no ligand
[4] = ligand present: flavin mononucleotide, designed as: ON switch for flavin mononucleotide

Sequence	apparent Kd [1] [µM]	apparent Kd [2] [µM]	apparent Kd [3] [µM]	apparent Kd [4] [µM]
CCGAGGCGAGGAUAUAUGAAGGACACAACAUUUAGGGUAAGACAUGAGGAUCACCCAUGUAGAAGGCGCGACGC	0.0634	0.0558		
AAGAAACAUGAGGAUCACCCAUGUGAUAAUAUGGGAGGAUAUACAAAGACGAAAGUCGAAGUAGAAGGCCUAUGAA			0.0523	0.0432
UUUUAUUAGUAAGGAUAUACUAGCGAUUAGCUUGUAGAAGGUACAGUCUUAUGUAUAACAUGUUAACAUGAGGAUCACCCAUGU			0.0595	0.0361
AAUAAUUAGUGAGGAUAUACAUAAUUUAUUACUGUAGAAGGCACAAACCUCAAGACAUGAGGAUCACCCAUGUGGUAUUUAAAU	0.213	0.39		
AAUUAUUGAUGAGGAUAUUGUGGUGAAACACGACAAGAAGGCAUUAUACACAUGAGGAUCACCCAUGUGAGCCUGAUGCAUAUA	0.0166	0.0222		
CUACUGUGAGGAUAUGGUGAGUAGUGCCUGAGCGCUGCUCACCAGAAGGCACAUGAGGAUCACCCAUGUAUGAC	0.0539	0.22		
UUUAGUUCAGGAUAUGUAGAUUUUAACAUGAGGAUCACCCAUGUAGAUCCUGAUCCUGCUACAGAAGGAAAGAUUU	0.0269	0.0255		
AUCAGCUCGUCAGGAUAUAUGUCACUGCGUCAGCAGUGUGGUAAGAUCACAUGAGGAUCACCCAUGUAGAAGGGACGAGCUGAU	0.0307	0.0788		
CUUCAGUAAGGAUAUCAGCUUAGGAGGUUGGUAAUGAGAGCUGAGAAGGUACAUGAGGAUCACCCAUGUUAGUU	0.0203	0.033		
AAUAAGCUAGGAUAUACAUGAGGAUCACCCAUGUGAGGGCACGGCCGGCGCGGGCCCGGUAGAAGGAGUCAUAA	0.0286	0.0236		
UUGUUACAUGAGGAUCACCCAUGUGAGGAUAUGGUUCAGUACUGUCAUGUCGCGUACUCCAGAAGGCACAUGUU	0.0897	0.209		
GUCAGCUCGUUAGGAUAUACAACACUGCUUCGGCAGUGUAUUAAGAUCACAUGAGGAUCACCCAUGUAGAAGGCACGAGCUGAU	0.00816	0.0295		
GCCAUCGUAUGAGGAUAUGGCACCGAAACGGUGCCAGAAGGCAUGUCAAUUGACAUGAGGAUCACCCAUGUAUUAUCGAUGGCA			0.857	0.0891
AAGAACAUUGACAUGAGGAUCACCCAUGUUGCAGCUAGCUACAGAAGGCACGCGGUACCAAAGGGUGAGGAUAUGUAGGGCCAU			0.0934	0.0172
AGGUAUCCUGAGAAAUUUCUCCACAUGAGGAUCACCCAUGUAGAGGAUAUCGACGCUGUGCGGUUCGAGAAGGCUACACUAAAA		0.0153		
AAAAUGUGAGGAUAUCAGGUGUGCUAGCGUACUGGUACAUCUGAGAAGGCACAUGAGGAUCACCCAUGUUUCUU	0.0215	0.0797		
UUUAGUUCAGGAUAUGUAGAUUUUAACAUGAGGAUCACCCAUGUAGAUCCUGAAUUAACUACAGAAGGGAACAUUA	0.0213	0.0754		
UCGAUGUAAGAGAAGGAGGACUUCAUGAGGAUCACCCAUGUGUUAGUACUUAGGAUAUUUGACAACAUGAGGAUCACCCAUGUC			0.0643	0.0616
CUGUUAUAGGUCCAUUUUUUCAACAUGAGGAUCACCCAUGUGCAGGAUAUCGUGAUAAUUUUCAUCGAGAAGGGCAUAGUCACG	0.0249	0.0401		
UGAUAACAUGUAGGAUAUGCAGCAUUGACCACUGCAGAAGGACAUGAGGAUCACCCAUGUAGCCGUACUAUGGGAUCACGCAAU	0.0477	0.232		
UGCGAACAGGCUAACAUGAGGAUCACCCAUGUGGACUCAUGGUAGGAUAUCGGGAAGGAGGAAACCGAGAAGGGCCGGUGAGCG			0.197	0.065
CGUGACUCAGGAUAUCUAUAGUAUCACAUGAGGAUCACCCAUGUCCAGCGAAAGCUGGAGGGAGAAGGGAGUCACG	0.266	0.0539		
ACAUGAGGAUCACCCAUGUCUGCAUAGGAUAUUGAGGAUUAGGCAUAUUAUUAUGGAUUUGCCCACAAGAAGGAUGAAAUUGUU			0.0201	0.0134
